Data set [1] deals with Mus musculus. Briefly: Anticonvulsant activity in Kunming mouse assessed as protection against subcutaneous pentylenetetrazole-induced seizures at 300 mg/kg, ip after 0.5 hrs. It is filed as functional, organism-based. Set-up: dose 300 mg/kg. In short, it runs like this: (§1)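 Male Kunming mice (20 ± 2.0 g) received the compound ip as a suspension in 0.5% methylcellulose at 30, 100 or 300 mg/kg, one to four mice per dose. Pentylenetetrazole in 0.9% saline was given sc at 0.5 h and 4.0 h after dosing. Protection meant no threshold seizure (one clonic spasm episode of at least 5 s). Scored as protected/tested.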

For data set [2], the system named is Mus musculus. Briefly: Anticonvulsant activity in Kunming mouse assessed as protection against subcutaneous pentylenetetrazole-induced seizures at 100 mg/kg, ip after 4 hrs. It counts as functional, organism-based. Set-up: dose 100 mg/kg. In short, it runs like this:
as §1

Data set [3] deals with Mus musculus. Briefly: Neurotoxicity in Kunming mouse assessed as minimum motor impairment at 100 mg/kg, ip after 0.5 hrs by rotarod test. It counts as toxicity, organism-based. Set-up: dose 100 mg/kg, route intraperitoneal. Conditions: in vivo. The gist of the method:
(§2)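 Rotorod neurotoxicity in male Kunming mice (20 ± 2.0 g) given ip doses of 30, 100 or 300 mg/kg as a suspension in 0.5% methylcellulose, one to four mice per dose. Motor impairment was examined at 0.5 h and 4.0 h after injection. Reported as number of animals showing toxicity/number tested.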
For orientation: Falling from the rotarod earlier than controls is read as motor impairment.

The subject of data set [4] is Mus musculus. In words: Neurotoxicity in Kunming mouse assessed as minimum motor impairment at 30 mg/kg, ip after 4 hrs by rotarod test. It is filed as toxicity, organism-based. Set-up: dose 30 mg/kg, route intraperitoneal. Conditions: in vivo. The gist of the method: as §2
For data set [5], the system named is Mus musculus. In words: Anticonvulsant activity in Kunming mouse assessed as protection against subcutaneous pentylenetetrazole-induced seizures at 100 mg/kg, ip after 0.5 hrs. It counts as functional, organism-based. Set-up: dose 100 mg/kg. The gist of the method:
as §1

In data set [6] the test system is Mus musculus. Briefly: Anticonvulsant activity in Kunming mouse assessed as protection against maximal electroshock-induced seizures at 30 mg/kg, ip after 4 hrs. Set-up: dose 30 mg/kg. It is filed as functional, organism-based. A general note: The maximal electroshock test induces tonic seizures with an electrical stimulus.
The test system of data set [7] is Mus musculus. Briefly: Neurotoxicity in Kunming mouse assessed as minimum motor impairment at 30 mg/kg, ip after 0.5 hrs by rotarod test. Conditions: in vivo. It counts as toxicity, organism-based. Set-up: dose 30 mg/kg, route intraperitoneal. In short, it runs like this: as §2
Data set [8] has as its system Mus musculus. In words: Anticonvulsant activity in Kunming mouse assessed as protection against maximal electroshock-induced seizures at 100 mg/kg, ip after 0.5 hrs. It counts as functional, organism-based. Set-up: dose 100 mg/kg.
Data set [9] has as its system Mus musculus. Briefly: Anticonvulsant activity in Kunming mouse assessed as protection against subcutaneous pentylenetetrazole-induced seizures at 30 mg/kg, ip after 4 hrs. It counts as functional, organism-based. Set-up: dose 30 mg/kg. The gist of the method: as §1
For data set [10], the system named is Mus musculus. Briefly: Neurotoxicity in Kunming mouse assessed as minimum motor impairment at 100 mg/kg, ip after 4 hrs by rotarod test. It is filed as toxicity, organism-based. Set-up: dose 100 mg/kg, route intraperitoneal. Conditions: in vivo. In short, it runs like this: as §2
Data set [11] has as its system Mus musculus. Briefly: Anticonvulsant activity in Kunming mouse assessed as protection against subcutaneous pentylenetetrazole-induced seizures at 30 mg/kg, ip after 0.5 hrs. Set-up: dose 30 mg/kg. It is filed as functional, organism-based. In short, it runs like this: as §1
In data set [12] the test system is Mus musculus. Briefly: Anticonvulsant activity in Kunming mouse assessed as protection against subcutaneous pentylenetetrazole-induced seizures at 300 mg/kg, ip after 4 hrs. It is filed as functional, organism-based. Set-up: dose 300 mg/kg. The gist of the method: as §1
For data set [13], the system named is Mus musculus. In words: Anticonvulsant activity in Kunming mouse assessed as protection against maximal electroshock-induced seizures at 30 mg/kg, ip after 0.5 hrs. It is filed as functional, organism-based. Set-up: dose 30 mg/kg.
In data set [14] the test system is Mus musculus. In words: Anticonvulsant activity in Kunming mouse assessed as protection against maximal electroshock-induced seizures at 300 mg/kg, ip after 4 hrs. It is filed as functional, organism-based. Set-up: dose 300 mg/kg.
The subject of data set [15] is Mus musculus. In words: Neurotoxicity in Kunming mouse assessed as minimum motor impairment at 300 mg/kg, ip after 0.5 hrs by rotarod test. It is filed as toxicity, organism-based. Set-up: dose 300 mg/kg, route intraperitoneal. Conditions: in vivo. In short, it runs like this:
as §2

Data set [16] concerns Mus musculus. Briefly: Anticonvulsant activity in Kunming mouse assessed as protection against maximal electroshock-induced seizures at 100 mg/kg, ip after 4 hrs. It is filed as functional, organism-based. Set-up: dose 100 mg/kg.
Data set [17] has as its system Mus musculus. In words: Anticonvulsant activity in Kunming mouse assessed as protection against maximal electroshock-induced seizures at 300 mg/kg, ip after 0.5 hrs. It counts as functional, organism-based. Set-up: dose 300 mg/kg.
Data set [18] deals with Mus musculus. Briefly: Neurotoxicity in Kunming mouse assessed as minimum motor impairment at 300 mg/kg, ip after 4 hrs by rotarod test. Set-up: dose 300 mg/kg, route intraperitoneal. It counts as toxicity, organism-based. Conditions: in vivo. In short, it runs like this: as §2

Activity calls are given as the source filed them.

With `COc1ccc(OC)c(C2CC23NC(=O)N(C)C3=O)c1` (stereo not given), the outcome in data set [1], in data set [2], in data set [5], in [6], in data set [9] and in [11] was inactive. In data set [12], the result was inactive. Further, the Activity result in data set [3], in data set [4], in [7] and in data set [10] was “Non-toxic” each time. Moreover, the result in data set [8] and in data set [13] was Active.
For `CCC1CC12NC(=O)N(C)C2=O` (stereo not given), the result in data set [1], in data set [2], in data set [16], in data set [5], in data set [6] and in data set [9] was inactive. In addition, the result in data set [11] and in data set [13] was inactive. The result in data set [14] and in [17] was Active. Moreover, the Activity result in data set [15], in data set [3], in [4], in data set [7] and in data set [10] was “Non-toxic” in each case.
As for `CC(C)C1CC12NC(=O)N(C)C2=O` (stereo not given), the outcome in data set [1], in data set [2], in data set [5], in data set [9], in data set [11] and in data set [12] was inactive. The result in [14], in data set [8] and in data set [13] was Active. In addition, the Activity result in data set [15], in [3], in data set [4], in data set [7] and in data set [10] was “Non-toxic” each time.
Take `COc1ccc(C2CC23NC(=O)N(C)C3=O)cc1OC` (stereo not given): the outcome in data set [2], in data set [5], in [6], in [9] and in data set [11] was inactive. In addition, the outcome in [14], in data set [8] and in data set [13] was Active. In addition, the Activity entry in [3], in [4], in [7] and in [10] was “Non-toxic” throughout.
As for `CC(C)CC1CC12NC(=O)N(C)C2=O` (stereo not given), the result in data set [2], in [5], in [6], in data set [9] and in [12] was inactive. For the same compound, the Activity entry in data set [15] is on record as “Toxic”; in [3], “Non-toxic”; in [4], “Non-toxic”; in data set [18], “Non-toxic”; in data set [7] it was “Toxic”; in [10] it was “Non-toxic”. For the same compound, the result in [8], in data set [11] and in data set [13] was Active.
Take `Cc1ccc(C2CC23NC(=O)N(C)C3=O)cc1` (stereo not given): the outcome in data set [2], in data set [5], in data set [6], in data set [9] and in data set [11] was inactive. The Activity entry in data set [15] is “Toxic”; in [3], “Non-toxic”; in data set [4], “Non-toxic”; in data set [18] it was “Non-toxic”; in data set [7] it was “Non-toxic”; in [10], “Non-toxic”. In addition, the outcome in data set [8] and in data set [13] was Active.
As to `CCC(CC)C1CC12NC(=O)N(C)C2=O` (stereo not given), the result in data set [1], in data set [2], in [16], in [5], in data set [6] and in [9] was inactive. The result in data set [11] and in data set [13] was inactive. Also, the Activity result in data set [15], in data set [3], in data set [4], in data set [18], in [7] and in [10] was “Non-toxic” in each case. The outcome in data set [17] was Active.
On to `COc1cc(C2CC23NC(=O)N(C)C3=O)cc(OC)c1OC` (stereo not given), for which the outcome in data set [2], in [16], in data set [5], in data set [6], in data set [9] and in data set [11] was inactive. Moreover, in data set [13], the result was inactive. The result in data set [14] and in [8] was Active. Moreover, the Activity result in data set [15], in data set [3], in data set [4], in [18], in [7] and in data set [10] was “Non-toxic” in each case.
On to `CN1C(=O)NC2(CC2c2ccc(Cl)cc2)C1=O` (stereo not given), for which the outcome in data set [2], in [16], in data set [5], in data set [6], in data set [9] and in data set [11] was inactive. For the same compound, the outcome in data set [12] and in data set [13] was inactive. The Activity result in data set [3] is “Toxic”; in [4] it was “Non-toxic”; in data set [7], “Non-toxic”; in [10] it was “Toxic”. The outcome in [8] was Active.
As to `CCCC1CC12NC(=O)N(C)C2=O` (stereo not given), the result in data set [1], in [2], in data set [5], in [6], in data set [9] and in data set [11] was inactive. The result in data set [12] and in data set [13] was inactive. In addition, the outcome in data set [14] and in data set [8] was Active. Also, the Activity entry in data set [15] is on record as “Toxic”; in data set [3] it was “Non-toxic”; in data set [4], “Non-toxic”; in data set [18], “Toxic”; in data set [7], “Toxic”; in [10] it was “Non-toxic”.

Values taken from ChEMBL document CHEMBL1240414, “Synthesis and anticonvulsant activity of new 6-methyl-1-substituted-4,6-diazaspiro[2.4]heptane-5,7-diones” (Eur J Med Chem, 2010).
